Bioassay records as filed in PubChem.
This is a sample that favours compounds with a hit; in the whole collection about 1.9% have one here.
MBD2 DNA inh: MBD2-methylated oligo binding inhibition | Q9UBB5 | TR-FRET, MBD2 binding to methylated oligonucleotide | inhibition, % at 4.4 µM | 0.31% of 370,000 active | AID 686964; in the data active = inhibition above about 13%
CASP6 VEID inh: caspase-6 (human) enzyme inhibition | P55212 | purified caspase-6, Z-VEID-R110 cleavage fluorescence | 0.53% of 350,000 active | AID 686996 | inhibition, % at 12.5 µM;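 active = mean inhibition across replicates at least about 35%, with every replicate also reaching that limit, limit read from the data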;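 note: 0% = median of neutral control wells and 100% = no fluorescence left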
Target sequence (P55212 24-179 limits assumed): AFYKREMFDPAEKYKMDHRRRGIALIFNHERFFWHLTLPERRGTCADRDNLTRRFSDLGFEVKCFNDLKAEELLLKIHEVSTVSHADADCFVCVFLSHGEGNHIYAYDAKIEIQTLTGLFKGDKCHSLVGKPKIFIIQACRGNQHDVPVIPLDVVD
Target sequence (P55212 194-293 limits assumed): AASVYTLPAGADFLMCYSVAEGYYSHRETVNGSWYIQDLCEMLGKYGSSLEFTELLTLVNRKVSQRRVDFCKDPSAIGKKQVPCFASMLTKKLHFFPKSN
UHRF1 MBD2 ctr: human UHRF1 methylated DNA binding inhibitors | Q96T88 | UHRF1 binding to methylated oligo, TR-FRET | inhibition, % at 4.4 µM | 0.75% of 370,000 active | AID 687016; in the data active = inhibition above about 21%;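 note: UHRF1 SRA domain binding a hemimethylated CpG hairpin DNA probe; 0% = median of test compound wells and 100% = reference inhibitor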
LEDGF integ inh: blocks HIV-1 LEDGF/p75-dependent DNA integration; TR-FRET IN-LEDGF/p75 DNA integration, Eu/Cy5; inhibition, % at 3.7 µM; 0.64% of 370,000 active; AID 743269;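 active = inhibition above the screen-wide mean plus 3 SD, cut at about 13% in these data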;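 note: signal is the Cy5 over europium emission ratio at 671 and 618 nm; 0% = plate median of compound wells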
NSD2 inh: blocks human histone methyltransferase NSD2; inhibition, % at 12.5 µM; NSD2 peptide methylation, AlphaScreen, 120 min; 0.54% of 310,000 active; in the data active = inhibition above about 50%
TDP2 inh: TDP2 (human) inhibition, absorbance primary screen | inhibition, % at 12.8 µM | O95551 | recombinant TDP2, T5PNP hydrolysis, p-nitrophenol absorbance 415 nm | 0.34% of 370,000 active;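 active = inhibition above the mean of all tested compounds plus 3 SD, set per campaign, cut at about 25% in these data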;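 note: 0% = DMSO with enzyme and 100% = buffer with substrate but no TDP2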
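System – recombinant human TDP2 · Amount – 120 nM TDP2 per well · Buffer or medium – Mg2+-containing Tris-HCl buffer, pH 7.5 · Reagent – T5PNP substrate, 5 mM · Dosing – 12.8 µM single point, 1% DMSO · Incubation – 2 h at 37 °C · Measured by – epi absorbance · Read-out basis – percent inhibition · Benchmarks – high control without enzyme, low control DMSO plus TDP2 · Repeats – singlicate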
Starred values were filed as active, the others as inactive; x = no result shown.

SMILES | MBD2 DNA inh | CASP6 VEID inh | UHRF1 MBD2 ctr | LEDGF integ inh | NSD2 inh | TDP2 inh
Cc1[nH]c2ccccc2c1C(=O)C(=O)N(C)C1CCCCC1 | -5.1 | 0.2 | 1.1 | 0.2 | -2.1 | 7.0
N#CC1=C(N)Oc2n[nH]c(-c3cccs3)c2C1c1ccncc1 (stereo not drawn) | -2.1 | 2.7 | -10.3 | -0.2 | 0.5 | 15.9
C[C@H](CO)N1C[C@H](C)[C@H](CN(C)C(=O)Nc2ccc(F)cc2)Oc2ncc(C#CC3CC3)cc2C1=O | x | -2.0 | x | x | x | x
COc1ccc(-n2c(SCC(=O)Nc3ccccc3)nnc2-c2ccoc2C)cc1 | 2.2 | x | 0.8 | 0.9 | 7.3 | -6.9
O=C(NC(=S)Nc1ccccc1C(=O)O)c1cncc(Br)c1 | 2.4 | 1.4 | 2.0 | -2.1 | -3.2 | 7.6
C[C@@H]1CN([C@H](C)CO)S(=O)(=O)c2ccc(Br)cc2O[C@H]1CN(C)C(=O)Nc1ccccc1 | 2.8 | -0.1 | 21.1* | -1.9 | x | -3.3
CCC(C)(C)n1nnnc1CN1CCN(c2ccc(OC)cc2)CC1 | -0.6 | 4.2 | 21.8* | 0.5 | 0.8 | -5.6
O=C(Nc1ccc(C(=O)N2CCCC2)cc1)c1ccc2c(c1)OCO2 | 4.2 | 44.3* | 1.1 | -1.0 | 2.7 | -2.3
CCOC(=O)c1c(S(=O)(=O)N2c3ccccc3CC2C)c(C)n(C)c1C (stereo not drawn) | -0.4 | -3.0 | 4.8 | -1.8 | 3.6 | -8.7
COCc1[nH][nH]c(=O)c1C=Nc1ccccc1 | 1.0 | x | -1.5 | 2.5 | 0.3 | 5.9
CC1CCN(C(=S)c2ccc3c(c2)OCO3)CC1 | 0.4 | x | 60.8* | 2.4 | 0.3 | -9.3
Cc1ccc(C(=O)NCCN(C)C)c(C)c1 | 7.1 | x | 4.3 | -2.8 | 5.8 | -6.4
O=Cc1c(NCc2ccccc2F)c2ccccc2[nH]c1=O | 2.3 | 1.7 | -0.4 | -4.3 | -1.5 | 13.1
Cc1ccc(Cl)cc1N1CCN(C(=O)CCS(=O)(=O)c2ccc3c(c2)NC(=O)CO3)CC1 | -1.2 | 2.9 | 23.0* | 1.8 | -2.4 | -20.5
Cc1cc[n+](C2=C([O-])c3ccccc3C(=O)/C2=N\S(=O)(=O)c2cccs2)cc1C | -8.0 | 4.8 | 0.9 | 5.7 | 11.6 | 0.1
Cc1cc(NC(=O)CSCC(=O)Nc2cc(Cl)ccc2N2CCN(C)CC2)no1 | 0.4 | -8.2 | 27.7* | -3.6 | 0.7 | 5.3
COc1ccc(CCN2CCCC(CN(C)Cc3cc(Cl)c(O)c(OC)c3)C2)cc1 (stereo not drawn) | -1.4 | -26.2 | 53.7* | 0.6 | 15.8 | 7.6
COc1ccc(NC(=O)N(C)C[C@@H]2Oc3ccc(NS(=O)(=O)c4c(C)noc4C)cc3CC(=O)N([C@@H](C)CO)C[C@H]2C)cc1 | x | 1.3 | x | x | x | x
CN1C(=O)c2cc(NC(=O)c3cnccn3)ccc2OC[C@H]2O[C@@H](CC(=O)N[C@@H]3CCN(Cc4ccccc4)C3)CC[C@H]21 | x | -1.6 | x | x | x | x
CCOc1ccccc1NC(=O)COC(=O)COc1c(Cl)cc(Cl)c2ccc(C)nc12 | -0.1 | -1.0 | 37.1* | -3.9 | x | -0.1
COc1ccc(OCc2cc(C(=O)NC(C)Cn3cncn3)no2)c(Cl)c1 (stereo not drawn) | 9.2 | -0.7 | 26.8* | 6.8 | 0.6 | 5.2
Oc1cccc(/C=N/Nc2ncnc3c2ncn3Cc2ccccc2)c1 | -0.1 | x | -2.8 | -2.1 | 1.0 | -0.4
O=C(CCC1CCCCC1)Nc1nncs1 | -4.1 | -2.9 | 26.3* | -1.3 | 0.0 | 4.0
CCN(CC(=O)NCc1cccs1)S(=O)(=O)c1cccc(C(C)=O)c1 | 5.1 | x | 24.4* | -1.3 | 1.4 | -4.5
NS(=O)(=O)c1ccc(CNC(=O)/C=C/c2ccco2)cc1 | 4.3 | 35.7* | 9.2 | 4.8 | 41.7 | 10.4
Cc1ccc(NC(=O)CN2C(=O)S/C(=C/c3ccc(-c4cccc(C(=O)O)c4)o3)C2=O)cc1 | 8.5 | x | 23.0* | 5.5 | 0.2 | -9.3
O=C(c1cncc(Br)c1)N1CCN(S(=O)(=O)c2ccc3ccccc3c2)CC1 | -1.4 | 3.5 | 3.5 | 23.1* | -1.3 | 8.7
